Test results taken from ChEMBL document CHEMBL4196170, “Cytotoxic p-Terphenyls from the Endolichenic Fungus Floricola striata” (J Nat Prod, 2018).
Counter-ions that a name gives are not always drawn. The source made the active and inactive calls. The rule behind the calls is not given here.

What was measured:
Homo sapiens [1] = species on record: Homo sapiens; experiment: Inhibition of P-gp in human MCF7/ADR cells assessed as increase in intracellular Rh123 accumulation by measuring increase in fluorescence intensity after 24 hrs by fluorescence microscopic analysis; type: cell-based
Outline: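 Rh123 (5 μM)-exposed MCF-7/ADR cells, untreated or treated with modulator (10 μM) or verapamil (10 μg/mL), photographed by fluorescence microscopy after 24 h.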

Homo sapiens [2] = species on record: Homo sapiens; settings: 10 ug/ml
Homo sapiens [3] = species on record: Homo sapiens; experiment: Inhibition of P-gp in human MCF7/ADR cells assessed as increase in intracellular Rh123 accumulation after 1 hr by flow cytometry; type: cell-based
Outline: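 Exponentially growing MCF-7/ADR cells (3 × 10^5/mL) loaded with Rh123 (5 μM) with or without modulator (5, 10, 20 μM) or verapamil (10 μg/mL), 1 h at 37 °C. Rh123 accumulation (%) by flow cytometry, excitation 488 nm, emission through 530 nm filter; untreated cells as negative control. Mean ± SD of three independent experiments.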

MCF7 [4] = experiment: Increase in adriamycin accumulation in human MCF7 cells at 10 ug/ml after 1 hr by flow cytometry; type: functional, cell-based
Outline: (§1)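 4 × 10^5 MCF-7 or MCF-7/ADR cells incubated 1 h at 37 °C with 10.0 μM adriamycin alone or with modulator (5, 10, 20 μM) or verapamil (10 μg/mL); washed twice in ice-cold PBS. Adriamycin accumulation (%) by flow cytometry relative to untreated cells. Mean ± SD, three independent experiments.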

A549 = experiment: Cytotoxicity against human A549 cells after 48 hrs by MTT assay; type: functional, cell-based; settings: A549, 48 h
Outline: (§2)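 Cells seeded at 5000−10 000 per well, preincubated 12 h at 37 °C, 5% CO2, then exposed to a range of concentrations for 48 h. MTT added, absorbance read at 570 nm after 4 h; percent growth inhibition used to derive IC50. Adriamycin as positive control.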

A2780 = experiment: Cytotoxicity against human A2780 cells after 48 hrs by MTT assay; type: functional, cell-based; settings: A2780, 48 h; outline: as §2
MCF7 [5] = experiment: Cytotoxicity against human MCF7 cells after 48 hrs by MTT assay; type: functional, cell-based; settings: MCF7, 48 h; outline: as §2
Homo sapiens [6] = species on record: Homo sapiens; experiment: Inhibition of P-gp in human MCF7/ADR cells assessed as potentiation of adriamycin-induced cytotoxicity by measuring fold reduction in adriamycin IC50 at 10 uM after 48 hrs by MTT assay relative to adriamycin alone; type: cell-based
Outline: (§3)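 MCF-7/ADR (ADM-selected, P-gp-overexpressing) and MCF-7 cells given graded adriamycin with or without modulator (5 or 10 μM) or verapamil 10 μg/mL for 48 h; MTT read at 570 nm. Reversal fold from adriamycin IC50 alone versus IC50 in combination.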

NCI/ADR-RES = experiment: Cytotoxicity against human MCF7/ADR cells after 48 hrs by MTT assay; type: functional, cell-based
Outline: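 MTT format as for parental lines: 48 h exposure to various concentrations in ADM-selected P-gp-overexpressing MCF-7/ADR cells, absorbance at 570 nm after 4 h MTT, IC50 from percent growth inhibition.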

Homo sapiens [7] = species on record: Homo sapiens; experiment: Inhibition of P-gp in human MCF7/ADR cells assessed as increase in intracellular accumulation of adriamycin after 1 hr by flow cytometry; type: cell-based; outline: as §1
Homo sapiens [8] = species on record: Homo sapiens; experiment: Inhibition of P-gp in human MCF7/ADR cells assessed as increase in intracellular accumulation of adriamycin by measuring increase in fluorescence intensity at 10 uM after 24 hrs by fluorescence microscopic analysis; type: cell-based
Outline: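 MCF-7/ADR cells imaged by fluorescence microscopy for adriamycin fluorescence after 24 h incubation with or without modulator (10 μM) or verapamil (10 μg/mL); untreated cells as negative control.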

MCF7 [9] = experiment: Increase in adriamycin accumulation in human MCF7 cells at 20 uM after 1 hr by flow cytometry; type: functional, cell-based; outline: as §1
Homo sapiens [10] = species on record: Homo sapiens; experiment: Inhibition of P-gp in human MCF7/ADR cells assessed as potentiation of adriamycin-induced cytotoxicity by measuring fold reduction in adriamycin IC50 at 5 uM after 48 hrs by MTT assay relative to adriamycin alone; type: cell-based; outline: as §3

Compound | IC50 (A549) [µM] | IC50 (A2780) [µM] | IC50 (MCF7 [5]) [µM] | other results
COc1ccc(CCN(C)CCCC(C#N)(c2ccc(OC)c(OC)c2)C(C)C)cc1OC (configuration not stated) | – | – | – | inhibition (Homo sapiens [1]): Dose-dependent effect; inhibition (Homo sapiens [2]): Active; inhibition (Homo sapiens [3]): Dose-dependent effect; Activity (MCF7 [4]): inactive
COc1cc(-c2ccc(O)cc2)c(O)c2oc3ccc(O)cc3c12 | > 40 | 21.4 | 17.9 | –
COC1=C(c2ccccc2O)C(=O)C=C(c2ccc(O)cc2)C1=O | > 40 | 8.6 | 16.7 | –
COc1ccc(-c2c(O)cc(-c3ccccc3)c(OC)c2OC)cc1 | > 40 | > 40 | > 40 | –
O=C1C[C@@](O)(c2ccccc2)[C@H](O)c2oc3ccc(O)cc3c21 | > 40 | > 40 | > 40 | –
COc1ccc(-c2cc(OC)c(-c3ccccc3)c(OC)c2O)cc1 | 12.5 | > 40 | 38.5 | –
COc1ccc(-c2cc(OC)c(-c3ccccc3O)c(OC)c2OC)cc1 | > 40 | > 40 | > 40 | –
COc1cccc2c1C(=O)c1c(O)c3c(c(O)c1C2=O)C[C@@](O)(C(=O)CO)C[C@@H]3O[C@H]1C[C@H](N)[C@H](O)[C@H](C)O1 [DOXORUBICIN HYDROCHLORIDE] | 1.3 | 0.5 | – | –
COC1=C(c2ccc(OC)cc2)C(=O)C=C(c2ccccc2)C1=O | 40.1 | 3.4 | 19.9 | inhibition (Homo sapiens [1]): Dose-dependent effect; inhibition (Homo sapiens [3]): Dose-dependent effect; fold change (FC) (Homo sapiens [6]): 39.1; IC50 (NCI/ADR-RES): 23.5 µM; inhibition (Homo sapiens [7]): Dose-dependent effect; inhibition (Homo sapiens [8]): Active; Activity (MCF7 [9]): inactive; fold change (FC) (Homo sapiens [10]): 1.3
COc1cc(-c2ccc(O)cc2)c(O)c2oc3cc(O)ccc3c12 | 27.8 | 14.9 | 11.7 | –
COc1cc(-c2ccccc2)c(O)c2oc3ccc(O)cc3c12 | > 40 | 25.1 | 13.4 | –
COc1ccc(-c2c(OC)cc(-c3ccccc3)c(OC)c2OC)cc1 | > 40 | > 40 | > 40 | –
COc1cc(-c2ccc(O)cc2)c(O)c2oc3ccccc3c12 | > 40 | 40.1 | 17.5 | –
